Results published in article PMC11268778 (International Journal of Nanomedicine, 2024).

Experiments:
Encapsulation = format: physicochemical; settings: estimated from FITC signals of supernatants of broken minus un-broken NPs
Summary of the method: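 PLGA (5 mg/mL in acetonitrile) containing FITC-labelled peptide was injected at 2 mL/min into 0.1% PVA and stirred 48 h. Particles were washed three times (15,000 rpm, 10 min) and freeze-dried. 1 mg NPs was disrupted in 50% DMSO/0.5% SDS/0.1 M NaOH for 1 h. FITC was read at 488/520 nm against a free-peptide calibration line. Surface-adsorbed fraction = broken minus unbroken supernatant signal. Triplicate.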

[1] = In vitro release from PLGA-NPs; format: physicochemical; settings: 1 mg NPs in 1.5 mL PBS pH 7.2, 37 °C, FITC fluorescence, triplicate

| peptide adsorbed on the external surface of NPs (Encapsulation) | peptide released from PLGA-NPs at 0.5 h [1] [%] | Substance |
| --- | --- | --- |
| ~ 63% | – | βAla-G-βAla-QL-PEG-AAFAARA [Ctrl PEG] |
| – | 100 | βAla-G-βAla-QL-PEG-AAFAARAV [Ctrl PEG-Val] |
